Values after ≈ are worked out from the molar mass of the structure shown.
Legend:
[1] = system: Vesicular stomatitis virus; experiment: Antiviral activity against Vesicular stomatitis virus infected in human HeLa cells assessed as protection against virus-induced cytopathogenicity; assay type: functional
[2] = system: Human respirovirus 3; experiment: Antiviral activity against Parainfluenza-3 virus infected in african green monkey Vero cells assessed as protection against virus-induced cytopathogenicity; assay type: functional
[3] = system: HeLa; experiment: Cytotoxicity against human HeLa cells assessed as change in cell morphology; assay type: functional
Method in brief: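 The minimum cytotoxic concentration (MCC) is the concentration causing a microscopically detectable alteration of cell morphology in the uninfected host cell culture.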

[4] = system: Cytomegalovirus; experiment: Antiviral activity against Cytomegalovirus Davis infected in HEL cells assessed as reduction in virus plaque formation; assay type: functional, organism-based; settings: Human betaherpesvirus 5, Davis
Method in brief: (§1)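 Plaque reduction in HEL cells against CMV (AD-169, Davis) or VZV (TK⁺ OKA, TK⁻ 07/1), using a virus input of 20 PFU. EC50 is the concentration that reduced plaque formation by 50%.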

[5] = system: Human alphaherpesvirus 2; experiment: Antiviral activity against Herpes simplex virus 2 infected in HEL cells assessed as protection against in virus-induced cytopathogenicity; assay type: functional
[6] = system: Mammalian orthoreovirus 1; experiment: Antiviral activity against Reovirus 1 infected in african green monkey Vero cells assessed as protection against virus-induced cytopathogenicity; assay type: functional
[7] = system: Vesicular stomatitis virus; experiment: Antiviral activity against sVesicular stomatitis virus infected in HEL cells assessed as protection against virus-induced cytopathogenicity; assay type: functional
[8] = Cytotoxicity against Varicella Zoster Virus infected human […] cells assessed as reduction in cell growth; assay type: cell-based
[9] = system: Coxsackievirus B4; experiment: Antiviral activity against Coxsackievirus B4 infected in human HeLa cells assessed as protection against virus-induced cytopathogenicity; assay type: functional; settings: Enterovirus B
[10] = system: Human alphaherpesvirus 1; experiment: Antiviral activity against acyclovir-resistant thymidine kinase-deficient HSV1 KOS infected in human HEL cells assessed as protection against virus-induced cytopathogenicity; assay type: functional; settings: Human alphaherpesvirus 1, KOS
[11] = system: Human betaherpesvirus 5; experiment: Antiviral activity against Cytomegalovirus AD169 infected in HEL cells assessed as reduction in virus plaque formation; assay type: functional, organism-based; settings: Human betaherpesvirus 5, AD169, HEL; method in brief: as §1
[12] = Cytotoxicity against Cytomegalovirus infected HEL cells assessed as change in cell morphology; assay type: cell-based; settings: human
Method in brief: (§2)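 HEL cell cultures examined under the microscope. Minimal cytotoxic concentration (MCC) is the concentration that causes a microscopically detectable alteration of cell morphology. Compounds were tested at subtoxic concentrations alongside the antiviral tests.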

[13] = system: Human immunodeficiency virus 2; experiment: Antiviral activity against HIV-2 ROD infected in human MT4 cells assessed as protection against virus-induced cytopathogenicity at 125 ug/ml; assay type: functional, ISOLATE ROD
Method in brief: (§3)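 MT-4 cells infected with HIV-1 (IIIB) or HIV-2 (ROD), with maximum protection (%) against virus-induced cytopathicity recorded at 125 of compound.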

[14] = Cytotoxicity against african green monkey Vero cells assessed as change in cell morphology; assay type: cell-based; settings: chlorocebus sabaeus
Method in brief: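 Vero cell cultures were used for the broad-spectrum antiviral screen. The MCC endpoint is the lowest concentration that causes a microscopically detectable alteration of cell morphology. Activity was called when 5 × MIC < MCC.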

[15] = system: Human alphaherpesvirus 3; experiment: Antiviral activity against Varicella Zoster Virus OKA infected in HEL cells assessed as reduction in virus plaque formation; assay type: functional, organism-based; settings: Human alphaherpesvirus 3, OKA; method in brief: as §1
[16] = system: Respiratory syncytial virus; experiment: Antiviral activity against RSV infected in human HeLa cells assessed as protection against virus-induced cytopathogenicity; assay type: functional
[17] = system: Human immunodeficiency virus 2; experiment: Antiviral activity against HIV-2 ROD infected human MT4 cells assessed as protection against virus-induced cytopathogenicity; assay type: functional, organism-based; settings: Human immunodeficiency virus 2, ISOLATE ROD
Method in brief: (§4)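 HIV-1 (IIIB) or HIV-2 (ROD) infection of MT-4 cells, scored as protection against virus-induced cytopathicity. IC50 was derived from protection.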

[18] = system: Human alphaherpesvirus 1; experiment: Antiviral activity against HSV1 KOS infected in HEL cells assessed as protection against virus-induced cytopathogenicity; assay type: functional; settings: Human alphaherpesvirus 1, KOS
[19] = Cytotoxicity against HIV-1 3B infected human MT4 cells; assay type: cell-based; settings: HIV-1 3B-infected MT4 cells
[20] = system: Punta Toro virus; experiment: Antiviral activity against Punta Toro virus infected in african green monkey Vero cells assessed as protection against virus-induced cytopathogenicity; assay type: functional
[21] = Cytotoxicity against Varicella Zoster Virus infected human […] cells assessed as change in cell morphology; assay type: cell-based
[22] = system: Coxsackievirus B4; experiment: Antiviral activity against Coxsackievirus B4 infected in african green monkey Vero cells assessed as protection against virus-induced cytopathogenicity; assay type: functional; settings: Enterovirus B
[23] = system: Sindbis virus; experiment: Antiviral activity against Sindbis virus infected in african green monkey Vero cells assessed as protection against virus-induced cytopathogenicity; assay type: functional
[24] = system: Human alphaherpesvirus 3; experiment: Antiviral activity against thymidine kinase deficient Varicella Zoster Virus 07/1 infected in HEL cells assessed as reduction in virus plaque formation; assay type: functional, organism-based; settings: Human alphaherpesvirus 3, 07/1, HEL; method in brief: as §1
[25] = Cytotoxicity against HEL cells assessed as change in cell morphology; assay type: cell-based; settings: human; method in brief: as §2
[26] = system: Human immunodeficiency virus 1; experiment: Antiviral activity against HIV-1 3B infected in human MT4 cells assessed as protection against virus-induced cytopathogenicity at 125 ug/ml; assay type: functional; method in brief: as §3
[27] = Cytotoxicity against Cytomegalovirus infected HEL cells assessed as reduction in cell growth; assay type: cell-based; settings: human
[28] = system: Human immunodeficiency virus 1; experiment: Antiviral activity against HIV-1 3B infected human MT4 cells assessed as protection against virus-induced cytopathogenicity; assay type: functional, organism-based; settings: Human immunodeficiency virus 1, 3B; method in brief: as §4

## CCNC(=S)Nc1ccc(NS(C)(=O)=O)c(Oc2ccccc2)c1
[1]
  MIC50: > 40 µg/mL
[2]
  MIC50: ≥ 24 µg/mL
[3]
  MCC: 200 µg/mL
[4]
  EC50: > 100 µg/mL
[5]
  MIC50: 120 µg/mL (≈ 328 µM)
[6]
  MIC50: > 40 µg/mL
[7]
  MIC50: > 200 µg/mL
[8]
  CC50: > 100 µg/mL
[9]
  MIC50: > 40 µg/mL
[10]
  MIC50: 120 µg/mL (≈ 328 µM)
[11]
  EC50: > 100 µg/mL
[12]
  CC50: > 100 µg/mL
[13]
  Activity: 89.5%
[14]
  MCC: 200 µg/mL
[15]
  EC50: > 100 µg/mL
[16]
  MIC50: > 40 µg/mL
[17]
  IC50: 65.9 µg/mL (≈ 180 µM)
[18]
  MIC50: 120 µg/mL (≈ 328 µM)
[19]
  CC50: > 125 µg/mL
[20]
  MIC50: > 40 µg/mL
[21]
  CC50: > 100 µg/mL
[22]
  MIC50: > 40 µg/mL
[23]
  MIC50: > 40 µg/mL
[24]
  EC50: > 100 µg/mL
[25]
  MCC: > 200 µg/mL
[26]
  Activity: 97%
[27]
  CC50: > 100 µg/mL
[28]
  IC50: 54.8 µg/mL (≈ 150 µM)
